According to ChEMBL document CHEMBL4665717, “New V1a receptor antagonist. Part 2. Identification and optimization of triazolobenzazepines” (Bioorg Med Chem Lett, 2020):
pIC50, pKi: −log10 of the molar value. Values belong to the compound of their own block, whether it stands above or below them.

What was measured:
[1] = molecular target: T1, Vasopressin V1a receptor (Homo sapiens, UniProt P37288); test: Inhibition of human V1a receptor expressed in human 1321N1 cells assessed as decrease in Arg8-vasopressin-stimulated calcium flux at 10 uM by fluorometric calcium assay relative to control; format: functional, cell-based
Target sequence in this assay (P37288 whole entry, looked up): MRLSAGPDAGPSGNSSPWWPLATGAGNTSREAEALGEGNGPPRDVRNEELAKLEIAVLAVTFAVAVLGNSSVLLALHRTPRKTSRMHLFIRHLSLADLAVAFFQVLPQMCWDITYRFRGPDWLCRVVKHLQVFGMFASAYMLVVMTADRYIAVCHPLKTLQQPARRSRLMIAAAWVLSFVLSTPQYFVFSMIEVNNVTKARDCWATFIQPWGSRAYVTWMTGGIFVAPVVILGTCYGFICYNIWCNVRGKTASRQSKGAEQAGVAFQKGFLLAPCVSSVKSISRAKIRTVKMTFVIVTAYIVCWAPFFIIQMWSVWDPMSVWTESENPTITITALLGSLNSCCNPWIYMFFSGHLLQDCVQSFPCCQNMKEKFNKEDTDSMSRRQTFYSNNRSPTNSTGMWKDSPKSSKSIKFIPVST

[2] = molecular target: T1, Vasopressin V1a receptor; test: Displacement of [3H]AVP from human V1a receptor expressed in […] cells assessed as dissociation constant by radioligand binding assay; format: cell-based, 1321N1
Outline: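 Membranes from 1321N1 cells expressing human V1a or V2 receptor incubated with [3H]AVP and increasing test compound concentrations. Nonspecific binding defined with 2 µM arginine-vasopressin for both receptors. IC50 taken from sigmoidal fit of displacement curves, then converted to Ki by Cheng-Prusoff.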
Target sequence in this assay (P37288 whole entry): as the sequence (P37288 whole entry, looked up) above

[3] = molecular target: T1, Vasopressin V1a receptor; test: Inhibition of human V1a receptor expressed in human 1321N1 cells assessed as decrease in Arg8-vasopressin-stimulated calcium flux by fluorometric calcium assay; format: functional, cell-based
Outline: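 1321N1 cells expressing human V1a receptor stimulated with (Arg8)-vasopressin. Intracellular Ca2+ change measured. IC50 values averaged from at least three independent measurements.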
Target sequence in this assay (P37288 whole entry): as the sequence (P37288 whole entry, looked up) above

[4] = in vitro; conditions: Wistar, rat, liver microsomes
[5] = in vitro; conditions: NMRI, mouse, liver microsomes
[6] = in vitro; conditions: human, liver microsomes
[7] = molecular target: T1, Vasopressin V1a receptor; test: Displacement of [3H]AVP from human V1a receptor expressed in […] cells at 10 uM by radioligand binding assay relative to control; format: cell-based
Outline: (§1)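 Membranes from 1321N1 cells expressing human V1a or V2 receptor incubated with [3H]AVP and single test concentration. Nonspecific binding defined with 2 µM arginine-vasopressin.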
Target sequence in this assay (P37288 whole entry, looked up): as above

[8] = species: Mus musculus; test: animal or person; conditions: ip, 1 h, read-out: INH
[9] = molecular target: Vasopressin V2 receptor (Homo sapiens, UniProt P30518); test: Displacement of [3H]AVP from human […] receptor expressed in […] cells at 1 uM by radioligand binding assay relative to control; format: cell-based; conditions: 1321N1; outline: as §1
Sequence of Vasopressin V2 receptor (P30518 whole entry): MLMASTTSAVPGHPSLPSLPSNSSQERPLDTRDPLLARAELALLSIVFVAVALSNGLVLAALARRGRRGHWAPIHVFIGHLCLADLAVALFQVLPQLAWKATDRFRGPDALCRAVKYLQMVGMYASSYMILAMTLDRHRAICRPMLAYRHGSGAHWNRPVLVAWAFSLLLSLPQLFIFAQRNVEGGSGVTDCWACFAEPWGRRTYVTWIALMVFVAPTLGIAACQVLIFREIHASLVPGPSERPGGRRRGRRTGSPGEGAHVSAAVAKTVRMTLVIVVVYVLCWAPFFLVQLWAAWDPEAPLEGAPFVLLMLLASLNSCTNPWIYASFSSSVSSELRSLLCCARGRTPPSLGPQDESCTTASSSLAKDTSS

[10] = Apparent permeability across apical to basolateral side in vinblastine-treated human Caco-2 cells at 1 uM by HPLC-UV analysis; format: ADME
Outline: (§2)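 Bidirectional transport across VB-Caco-2 monolayers with test compound at 1 or 10 µM. Apparent permeability A→B reported, with PDR from the two directions.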

[11] = system: P-glycoprotein; test: Efflux ratio of Apparent permeability across apical to basolateral side in vinblastine-treated human Caco-2 cells expressing P-glycoprotein at 1 uM by HPLC-UV analysis; format: ADME; outline: as §2
[12] = system: P-glycoprotein; test: Efflux ratio of Apparent permeability across apical to basolateral side in human Caco-2 cells expressing P-glycoprotein at 10 uM by HPLC-UV analysis
[13] = Apparent permeability across apical to basolateral side in vinblastine-treated human Caco-2 cells at 10 uM by HPLC-UV analysis

inhibition [1]: 11%
pKi [2]: 5.28
Structure (SMILES): Clc1ccc2c(c1)nc1[nH]nc(C3CCN(c4ccccn4)CC3)n12

inhibition [1]: < 50%
pKi [2]: 6.59
Structure (SMILES): Clc1ccc2c(c1)C1CC1c1nnc(C3CCN(c4ccccn4)CC3)n1-2 (stereo unspecified)

inhibition [1]: < 50%
inhibition ([7]; 1321N1): 25%
Structure (SMILES): CC(C)(C)OC(=O)NC1Cc2cc(Cl)ccc2-n2c(C3CCN(c4ccccn4)CC3)nnc21 (stereo unspecified)

inhibition [1]: 43%
pKi [2]: 5.62
Structure (SMILES): CC(=O)N1c2cc(Cl)ccc2-n2c(C3CCN(c4ccccn4)CC3)nnc2C1(C)C

pIC50 [3]: 7.15
pKi [2]: 8.05
inhibition [9]: 13%
microsomal CLint at 1 µM [4]: 12 µL/min/mg
microsomal CLint at 1 µM [5]: 15 µL/min/mg
microsomal CLint at 1 µM [6]: 3 µL/min/mg
Structure (SMILES): Clc1ccc2c(c1)CCc1nnc([C@H]3CC[C@H](Oc4ccccn4)CC3)n1-2
inhibition in vivo at 10 mg/kg [8]: 66%

inhibition [1]: 40%
pKi [2]: 6.15
microsomal CLint at 1 µM [4]: 39 µL/min/mg
microsomal CLint at 1 µM [5]: 115 µL/min/mg
Papp A→B at 1 µM [10]: 28 ×10⁻⁶ cm/s
efflux ratio at 1 µM [11]: 0.8
microsomal CLint at 1 µM [6]: 8 µL/min/mg
Structure (SMILES): COc1nc2cc(Cl)ccc2n2c(C3CCN(c4ccccn4)CC3)nnc12

pIC50 [3]: 5.85
efflux ratio at 10 µM [12]: 0.8
Papp A→B at 10 µM [13]: 51 ×10⁻⁶ cm/s
pKi [2]: 7.15
microsomal CLint at 1 µM [4]: 32 µL/min/mg
microsomal CLint at 1 µM [5]: 36 µL/min/mg
microsomal CLint at 1 µM [6]: 0.3 µL/min/mg
Structure (SMILES): Clc1ccc2c(c1)CCc1nnc(C3CCN(c4ccccn4)CC3)n1-2

pIC50 [3]: 8.49
pKi [2]: 8.85
microsomal CLint at 1 µM [4]: 196 µL/min/mg
microsomal CLint at 1 µM [5]: 116 µL/min/mg
Papp A→B at 1 µM [10]: 37 ×10⁻⁶ cm/s
efflux ratio at 1 µM [11]: 1.1
microsomal CLint at 1 µM [6]: 19 µL/min/mg
Structure (SMILES): Clc1ccc2c(c1)CCCc1nnc(C3CCN(c4ccccn4)CC3)n1-2

inhibition [1]: 0%
inhibition ([7]; 1321N1): 3%
Structure (SMILES): O=c1[nH]c2cc(Cl)ccc2n2c(C3CCN(c4ccccn4)CC3)nnc12

inhibition [1]: < 50%
inhibition ([7]; 1321N1): 34%
Structure (SMILES): NC1Cc2cc(Cl)ccc2-n2c1nnc2C1CCN(c2ccccn2)CC1 (stereo unspecified)

pIC50 [3]: 7.89
efflux ratio at 10 µM [12]: 0.8
Papp A→B at 10 µM [13]: 46 ×10⁻⁶ cm/s
pKi [2]: 9.15
microsomal CLint at 1 µM [4]: 111 µL/min/mg
microsomal CLint at 1 µM [5]: 50 µL/min/mg
microsomal CLint at 1 µM [6]: 8 µL/min/mg
Structure (SMILES): Brc1ccc2c(c1)CCCc1nnc(C3CCN(c4ccccn4)CC3)n1-2

pIC50 [3]: 7.70
pKi [2]: 8.64
microsomal CLint at 1 µM [4]: 231 µL/min/mg
microsomal CLint at 1 µM [5]: 188 µL/min/mg
microsomal CLint at 1 µM [6]: 8 µL/min/mg
Structure (SMILES): c1ccc(O[C@H]2CC[C@H](c3nnc4n3-c3ccccc3CCC4)CC2)nc1

inhibition [1]: < 50%
inhibition ([7]; 1321N1): 19%
Structure (SMILES): O=S(=O)(c1ccccn1)N1CCC(c2nnc3n2-c2ccc(Cl)cc2CC3)CC1

inhibition [1]: 28%
pKi [2]: 6.10
Structure (SMILES): CC1(C)Nc2cc(Cl)ccc2-n2c(C3CCN(c4ccccn4)CC3)nnc21

pIC50 [3]: 8.89
efflux ratio at 10 µM [12]: 0.9
Papp A→B at 10 µM [13]: 29 ×10⁻⁶ cm/s
pKi [2]: 9.22
microsomal CLint at 1 µM [4]: 110 µL/min/mg
microsomal CLint at 1 µM [5]: 90 µL/min/mg
microsomal CLint at 1 µM [6]: 9 µL/min/mg
Structure (SMILES): Brc1ccc2c(c1)CCCc1nnc([C@H]3CC[C@H](Oc4ccccn4)CC3)n1-2

inhibition [1]: 8%
inhibition ([7]; 1321N1): 27%
Structure (SMILES): Clc1ccc2nc3[nH]nc(C4CCN(c5ccccn5)CC4)n3c2c1

pIC50 [3]: 6.93
pKi [2]: 7.82
microsomal CLint at 1 µM [4]: 130 µL/min/mg
microsomal CLint at 1 µM [5]: 163 µL/min/mg
microsomal CLint at 1 µM [6]: 12 µL/min/mg
Structure (SMILES): c1ccc(N2CCC(c3nnc4n3-c3ccccc3CCC4)CC2)nc1

pIC50 [3]: 6.60
pKi [2]: 7.82
microsomal CLint at 1 µM [4]: 163 µL/min/mg
microsomal CLint at 1 µM [5]: 170 µL/min/mg
microsomal CLint at 1 µM [6]: 31 µL/min/mg
Structure (SMILES): CCc1ccc2c(c1)CCCc1nnc(C3CCN(c4ccccn4)CC3)n1-2

pIC50 [3]: 7.60
pKi [2]: 8.80
microsomal CLint at 1 µM [4]: 125 µL/min/mg
microsomal CLint at 1 µM [5]: 114 µL/min/mg
microsomal CLint at 1 µM [6]: 0.4 µL/min/mg
Structure (SMILES): Cc1cc([C@H]2CC[C@H](c3nnc4n3-c3ccccc3CCC4)CC2)no1

pIC50 [3]: 8.57
pKi [2]: 9.35
microsomal CLint at 1 µM [4]: 121 µL/min/mg
microsomal CLint at 1 µM [5]: 115 µL/min/mg
microsomal CLint at 1 µM [6]: 27 µL/min/mg
Structure (SMILES): C#Cc1ccc2c(c1)CCCc1nnc(C3CCN(c4ccccn4)CC3)n1-2

Second part, the compound before the results:

Structure (SMILES): COC(=O)CC1Cc2cc(Cl)ccc2-n2c1nnc2[C@H]1CC[C@H](Oc2ccccn2)CC1 (stereo partly specified)
pIC50 [3]: 6.66
pKi [2]: 7.55
microsomal CLint at 1 µM [4]: 72 µL/min/mg
microsomal CLint at 1 µM [5]: 373 µL/min/mg
microsomal CLint at 1 µM [6]: 81 µL/min/mg

Structure (SMILES): O=S(=O)(c1ccc(F)cc1)N1CCC(c2nnc3n2-c2ccc(Cl)cc2CC3)CC1
inhibition [1]: < 50%
inhibition ([7]; 1321N1): 36%

Structure (SMILES): O=S(=O)(c1ccc2c(c1)CCO2)N1CCC(c2nnc3n2-c2ccc(Cl)cc2CC3)CC1
inhibition [1]: < 50%
inhibition ([7]; 1321N1, filed as antagonist): 43%

Structure (SMILES): Cc1cc([C@H]2CC[C@H](c3nnc4n3-c3ccc(Cl)cc3[C@H]3C[C@@H]43)CC2)no1
pIC50 [3]: 6.20
pKi [2]: 7.26

Structure (SMILES): Clc1ccc2c(c1)C1CC1c1nnc([C@H]3CC[C@@H](Oc4ccccn4)CC3)n1-2 (stereo partly specified)
inhibition [1]: < 50%
pKi [2]: 6.74

Structure (SMILES): Clc1ccc2c(c1)CCc1nnc(C3CCNCC3)n1-2
inhibition [1]: < 50%
inhibition ([7]; 1321N1): 14%

Structure (SMILES): COC(=O)C12CC1c1cc(Cl)ccc1-n1c2nnc1[C@H]1CC[C@H](Oc2ccccn2)CC1 (stereo partly specified)
inhibition [1]: < 50%
pKi [2]: 6.40

Structure (SMILES): CC(C)(C)OC(=O)N1CCC(c2nnc3n2-c2ccc(Cl)cc2CC3)CC1
inhibition [1]: < 50%
inhibition ([7]; 1321N1): 37%

Structure (SMILES): Cc1ccc(S(=O)(=O)N2CCC(c3nnc4n3-c3ccc(Cl)cc3CC4)CC2)cc1
inhibition [1]: < 50%
inhibition ([7]; 1321N1, filed as antagonist): 42%

Structure (SMILES): Clc1ccc2c(c1)CCc1nnc(C3CCCCC3)n1-2
inhibition [1]: < 50%
inhibition ([7]; 1321N1): 35%

Structure (SMILES): O=C(C1CCN(c2ccccn2)CC1)N1CCNc2cc(Cl)ccc21
pIC50 [3]: 6.59
efflux ratio at 10 µM [12]: 0.7
Papp A→B at 10 µM [13]: 48 ×10⁻⁶ cm/s
pKi [2]: 8.85
microsomal CLint at 1 µM [4]: 404 µL/min/mg
microsomal CLint at 1 µM [5]: 132 µL/min/mg
microsomal CLint at 1 µM [6]: 80 µL/min/mg

Structure (SMILES): Cc1cc([C@H]2CC[C@H](c3nnc4n3-c3ccc(Cl)cc3[C@@H]3C[C@H]43)CC2)no1
inhibition [1]: < 50%
pKi [2]: 6.24

Structure (SMILES): Cc1nnc2n1-c1ccc(Cl)cc1CC2
inhibition [1]: < 50%
inhibition ([7]; 1321N1): 9%

Structure (SMILES): Cc1ccccc1N1CCN(C(=O)N2C[C@@H](C(=O)N3CCCC3)Cc3cc(Cl)ccc32)CC1
pIC50 [3]: 8.62
pKi [2]: 9.22
microsomal CLint at 1 µM [4]: 170 µL/min/mg
microsomal CLint at 1 µM [5]: 235 µL/min/mg
Papp A→B at 1 µM [10]: 10 ×10⁻⁶ cm/s
efflux ratio at 1 µM [11]: 1.3
microsomal CLint at 1 µM [6]: 72 µL/min/mg

Structure (SMILES): Cc1cc([C@H]2CC[C@H](c3nnc4n3-c3ccc(Br)cc3CCC4)CC2)no1
pIC50 [3]: 8.77
pKi [2]: 9.22
microsomal CLint at 1 µM [4]: 76 µL/min/mg
microsomal CLint at 1 µM [5]: 36 µL/min/mg
microsomal CLint at 1 µM [6]: 3 µL/min/mg

Structure (SMILES): Cc1cc([C@H]2CC[C@H](c3nnc4n3-c3ccc(Cl)cc3CCC4)CC2)no1
pIC50 [3]: 8.66
pKi [2]: 9.15
microsomal CLint at 1 µM [4]: 83 µL/min/mg
microsomal CLint at 1 µM [5]: 38 µL/min/mg
microsomal CLint at 1 µM [6]: 1 µL/min/mg

Structure (SMILES): Cc1cc([C@H]2CC[C@H](c3nnc4n3-c3ccc(Cl)cc3C3CC43)CC2)no1 (mixture of isomers)
pIC50 [3]: 6.30
pKi [2]: 7.00
microsomal CLint at 1 µM [4]: 1 µL/min/mg
microsomal CLint at 1 µM [5]: 3 µL/min/mg
microsomal CLint at 1 µM [6]: 0.3 µL/min/mg
